Experimental data as given in ChEMBL document CHEMBL3856201, “5,10b-Ethanophenanthridine amaryllidaceae alkaloids inspire the discovery of novel bicyclic ring systems with activity against drug resistant cancer cells” (2016).
The source made the active and inactive calls. No cut-off for these calls is given here.

Assays:
[1] = Antiproliferative activity against human HeLa cells after 48 hrs by MTT assay; assay type: functional
In short: (§1)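 HeLa cells were cultured in DMEM + 10% FBS and MCF-7 cells in RPMI + 10% FBS, both at 37 °C under 5% CO2. Compounds were diluted from DMSO stocks and applied for 48 h. Viability was read by MTT relative to DMSO control. The value is the concentration reducing viability by 50%, ±SD from two independent experiments of 4 replicates each.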

[2] = Antiproliferative activity against human MCF7 cells after 48 hrs by MTT assay; assay type: functional; details: MCF7, 48 h; in short: as §1
[3] = Antiproliferative activity against drug-sensitive human Hs683 cells after 48 to 96 hrs by MTT assay; assay type: functional; details: Hs 683
In short: (§2)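 MTT read-out. T98G and Hs683 cells were grown in DMEM with 10% FBS, glutamine, gentamicin and penicillin-streptomycin at 37 °C and 5% CO2. Compounds came from 100 or 50 mM DMSO stocks and were tested at 0.001–100 µM for 48–96 h. Controls were 0.1% DMSO (negative) and 1 µM phenyl arsine oxide (positive). The value is the mean concentration giving 50% viability loss; replicate number varied.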

[4] = Antiproliferative activity against drug-resistant human U373 cells after 48 to 96 hrs by MTT assay; assay type: functional, U-373MG ATCC; details: U373 MG
In short: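 Culture was RPMI with 10% heat-inactivated FBS plus glutamine and antibiotics for U373 cells. Compound exposure was 0.001–100 µM for 48–96 h, with 0.1% DMSO and 1 µM phenyl arsine oxide as controls. The MTT assay gave the average concentration cutting viability by 50%; replicate numbers varied.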

[5] = Antiproliferative activity against drug-resistant human U251 cells after 48 to 96 hrs by MTT assay; assay type: functional; details: U-251
In short: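 U251 cells were kept in 10% MEM with glutamine, gentamicin and penicillin-streptomycin at 37 °C and 5% CO2. After seeding they were grown 24–72 h and then given compounds at 0.001–100 µM (from 100 or 50 mM DMSO stocks) for 48–96 h. Viability was read by MTT. Vehicle control was 0.1% DMSO; 1 µM phenyl arsine oxide served as positive control. The result is the average 50%-viability-reducing concentration.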

[6] = Antiproliferative activity against drug-resistant human U87 cells after 48 to 96 hrs by MTT assay; assay type: functional, U-87MG ATCC; details: U-87 MG
In short: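 U87 cells grown in DMEM with glutamine, gentamicin and penicillin-streptomycin (37 °C, 95% humidity, 5% CO2) were seeded and then treated with 0.001–100 µM compound for 48–96 h. Readout was MTT. Controls were 0.1% DMSO and 1 µM phenyl arsine oxide. The value is the average concentration reducing viability 50%.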

[7] = Antiproliferative activity against drug-resistant human T98G cells after 48 to 96 hrs by MTT assay; assay type: functional; in short: as §2
[8] = Antiproliferative activity against drug-resistant human A549 cells after 48 to 96 hrs by MTT assay; assay type: functional
In short: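 A549 cells grown in RPMI with 10% heat-inactivated FBS, 4 mM glutamine and antibiotics at 37 °C under 5% CO2. Compounds came from 100 or 50 mM DMSO stocks and were tested at 0.001–100 µM for 48–96 h. Read-out was MTT. The value is the mean concentration giving 50% viability loss, with varied replicate numbers. Controls were 0.1% DMSO (negative) and 1 µM phenyl arsine oxide (positive).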

[9] = Antiproliferative activity against patient-derived TMZ-sensitive GBM 090909 cells after 48 to 96 hrs by MTT assay; assay type: functional; details: Homo sapiens
In short: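 Primary GBM neurosphere cultures came from resected patient tumour. Tissue was minced, dissociated with 100 U/mL collagenase in neurobasal medium for 30 min at 37 °C, filtered through 70 µm, spun at 200 × g for 5 min, and grown in ultra-low attachment wells in neurobasal medium with B27. Compounds were applied at 0.001–100 µM for 48–96 h. MTT gave the average 50%-viability concentration.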

[10] = Antiproliferative activity against patient-derived TMZ-resistant GBM 031810 cells over-expressing MGMT after 48 to 96 hrs by MTT assay; assay type: functional; details: Homo sapiens
[11] = Antiproliferative activity against patient-derived paclitaxel-sensitive NCI-H1993 cells after 48 to 96 hrs by MTT assay; assay type: functional; details: Homo sapiens
[12] = Antiproliferative activity against patient-derived paclitaxel-resistant NCI-H2073 cells after 48 to 96 hrs by MTT assay; assay type: functional; details: Homo sapiens
[13] = Antiproliferative activity against human MES-SA cells after 48 to 96 hrs by MTT assay; assay type: functional
In short: (§3)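 Parent MES-SA and MES-SA/Dx5 uterine sarcoma cells were grown in RPMI-1640 with 10% FBS. The Dx5 line was kept in 500 nM doxorubicin after stepwise selection from 100 nM in twofold steps, about 2 passages per step. MTT assay used 0.001–100 µM compound for 48–96 h, with 0.1% DMSO and 1 µM phenyl arsine oxide controls. The ratio is the Dx5 GI50 divided by the parent GI50.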

[14] = Antiproliferative activity against human MES-SA/Dx5 cells after 48 to 96 hrs by MTT assay; assay type: functional; in short: as §3
NCI-H1993 = test: Potentiation of paclitaxel-induced cytotoxicity against patient-derived paclitaxel-sensitive NCI-H1993 cells assessed as reduction in cell viability up to 100 uM after 96 hrs by Celltiter-Glo luminescent assay; assay type: functional, cell-based; details: Homo sapiens
In short: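 NCI-H1993 cells were seeded at 4×10^3 per well and grown 24 h. […] Viability was read by CellTiter-Glo luminescence. Predicted additivity was calculated by Bliss independence, Exy = Ex + Ey − ExEy.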

[15] = Inhibition of cap/HCV-mediated translation in mouse Krebs2 cell free extract expressing FF/HCV/Ren mRNA reporter transcript assessed as reduction in luciferase production at 50 uM relative to control; assay type: functional
In short: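 Krebs-2 translation extracts were programmed with bicistronic FF/HCV/Ren mRNA and incubated with compound at 50 µM or vehicle (0.5% DMSO). Firefly (cap) and Renilla (HCV IRES) luciferase activities were expressed relative to the DMSO control, from 2 independent translation reactions, as mean with error of the mean. Reference inhibitors were 1 µM hippuristanol and 10 µM anisomycin.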

Oryctolagus cuniculus = species on record: Oryctolagus cuniculus; test: Inhibition of cap/HCV-mediated translation in rabbit reticulocyte lysate expressing FF/HCV/Ren mRNA reporter transcript assessed as reduction in luciferase production at 50 uM after 1 hr relative to control; assay type: functional
In short: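 Rabbit reticulocyte lysate was programmed with bicistronic FF/HCV/Ren mRNA and incubated with compound (50 µM) or 0.5% DMSO vehicle. Firefly and Renilla luciferase activities were expressed relative to the DMSO control. Two independent translation reactions, reported with error of the mean.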

HeLa S3 [16] = test: Inhibition of translation in human HeLaS3 assessed as increase in eIF2alpha phosphorylation at 50 uM after 1 hr by Western blot analysis; assay type: functional
In short: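 HeLa S3 cells were exposed to 50 µM compound for 1 h. Extracts were resolved by SDS-PAGE and transferred to PVDF. Western blots were probed for phospho-eIF2α, pan-eIF2α and eEF2.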

HeLa S3 [17] = test: Inhibition of translation in human HeLaS3 assessed as induction of dis-aggregation of polysomes at 50 uM after 1 hr by UV-based […] method; assay type: functional
In short: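 HeLa S3 cells were exposed to 50 µM compound for 1 h, then analysed by polysome profiling against a DMSO-treated control profile.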

## O=C1C=C[C@]23CC[N@](Cc4c2sc2ccccc42)[C@H]3C1
[1]
  GI50: 8 µM
[2]
  GI50: 5 µM
[3]
  GI50: 3 µM
[4]
  GI50: 2 µM
[5]
  GI50: 1 µM
[6]
  GI50: 2 µM
[7]
  GI50: 7 µM
[8]
  GI50: 9 µM
[9]
  GI50: 5 µM
[10]
  GI50: 1 µM
[11]
  GI50: 3 µM
[12]
  GI50: 11 µM
[13]
  GI50: 5 µM
[14]
  GI50: 7 µM
NCI-H1993
  Activity: Active
[15]
  inhibition at 50 µM: 25%
Oryctolagus cuniculus
  inhibition: 25%
HeLa S3 [16]
  inhibition: Active
HeLa S3 [17]
  inhibition: Active
